Reference: publication PMC2965777 (Biochemistry, 2010)

Assays:
[1] = Size exclusion chromatography, apparent molecular weight; format: physicochemical; conditions: Superdex Peptide 10/300; 10 mM sodium phosphate, 10 mM NaCl, pH 7.40; 0.5 mL/min; 100 μM YAQ12A, 170 μM 5QMe2; 230 nm
[2] = Sedimentation equilibrium analytical ultracentrifugation of 5QMe2 alone; format: physicochemical
How it was run: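 Equilibrium sedimentation of inhibitor alone at 100 µM, 500 µM and 1 mM in 10 mM sodium phosphate, pH 7.40, at 20 °C, in six-sector cells with hourly scans. Rotor speed ran 3000 rpm (1 scan), 36,000 (16), 48,000 (13) and 60,000 rpm (19). A280 was used (A230 for 100 µM). Molecular weight came from global analysis of the three concentrations at each speed.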

[3] = test system: YAQ12A; assay: Sedimentation assay of YAQ12A aggregation; format: biochemical
How it was run: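 Disaggregated peptide was diluted to 100 µM in 10 mM sodium phosphate, pH 7.40, and held at 37 °C without agitation, with or without inhibitor added as lyophilized aliquots. After 98,000 × g for 1 h at 22 °C, 100 µL of the top third went onto analytical C18 RP-HPLC (A220, isocratic water:acetonitrile:TFA 87.5:12.5:0.1). Monomer was quantified from peak area against a standard curve; mean ± S.D. of three replicates.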

[4] = test system: YAQ12A; assay: Electron microscopy of YAQ12A fibrillation products; format: biochemical; conditions: 100 μM YAQ12A with 500 μM 5QMe2, 40 h, 37 °C
How it was run: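 Aggregation products imaged by electron microscopy after incubating monomeric peptide in 10 mM sodium phosphate, pH 7.40, for 40 h at 37 °C, with or without inhibitor. Micrographs were recorded at 15,000 or 39,000× magnification, plus 1.4× from the CCD camera.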

MW^app by size exclusion chromatography [1]: ~ 1176.0
association state of the inhibitor alone ([2]; 100, 500 and 1000 μM, three rotor speeds): monomeric
molecular weight of 5QMe2 alone, three concentrations analysed globally ([2]; rotor speed 36,000 rpm): 988.5
molecular weight of 5QMe2 alone, three concentrations analysed globally ([2]; rotor speed 48,000 rpm): 1000.0
molecular weight of 5QMe2 alone, three concentrations analysed globally ([2]; rotor speed 60,000 rpm): 980.1
Substance: Anth-K-Q-Q(Me2)-Q-Q(Me2)-Q-CONH2 [5QMe2]
time after which more rapid loss of soluble YAQ12A follows the lag period ([3]; 100 μM YAQ12A with 100 μM 5QMe2, time course, 37 °C): ~ 70 h
aggregation of YAQ12A over the time course ([3]; 100 μM YAQ12A with 1 mM 5QMe2, time course to 110 h, 37 °C): no aggregation was observed for the entire time period
reversal of YAQ12A aggregation ([3]; 1 mM 5QMe2 added to 100 μM YAQ12A after 10 or 20 h of aggregation): did not reverse aggregation
fibril formation of YAQ12A by electron microscopy [4]: abrogates fibril formation
